ChEMBL document CHEMBL4261564, “Studies on enantioselectivity of chiral 4-acetylamino-6-alkyloxy-2-alkylthiopyrimidines acting as antagonists of the human A3 adenosine receptor” (Medchemcomm, 2018)
pIC50, pKi: −log10 of the molar value.

Columns and labels:
[1] = molecular target: T1, Adenosine receptor A3 (Homo sapiens, UniProt P0DMS8); assay: Displacement of [3H]NECA from recombinant human adenosine A3 receptor expressed in CHO cell membranes measured after 180 mins
T1 sequence (P0DMS8 whole entry): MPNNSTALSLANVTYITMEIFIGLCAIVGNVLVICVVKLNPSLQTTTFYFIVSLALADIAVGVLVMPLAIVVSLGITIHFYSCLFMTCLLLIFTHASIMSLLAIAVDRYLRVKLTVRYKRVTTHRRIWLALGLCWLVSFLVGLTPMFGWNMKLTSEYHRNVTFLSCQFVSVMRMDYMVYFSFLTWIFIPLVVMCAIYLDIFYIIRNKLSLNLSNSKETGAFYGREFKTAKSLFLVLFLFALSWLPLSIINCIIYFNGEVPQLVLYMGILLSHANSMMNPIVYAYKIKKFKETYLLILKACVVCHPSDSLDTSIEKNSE

[2] = molecular target: T1, Adenosine receptor A3; assay: Antagonist activity at recombinant human adenosine A3 receptor expressed in CHO cells assessed as reduction in Cl-IB-MECA-induced inhibition of forskolin-stimulated [3H]cAMP accumulation preincubated for 10 mins followed by Cl-IB-MECA addition measured after 30 mins by liquid scintillation counting method; assay type: functional, cell-based
How it was run: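 A3 AR CHO cells are plated at about 30,000 per well and used 24 h later. They are preincubated 15 min at 37 °C in DMEM containing ADA 1 U/mL and Ro20-1724 20 µM. Compound is added 10 min before Cl-IB-MECA, with 1 µM forskolin present. The reaction is stopped with 0.4 N HCl and neutralised with KOH. cAMP is measured by competitive binding of [3H]cAMP (2 nM) to bovine adrenal binding protein for 150 min at 0 °C, then filtered and counted by scintillation.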

[3] = molecular target: T2, Adenosine receptor A2b (Homo sapiens, UniProt P29275); assay: Displacement of [3H]NECA from recombinant human adenosine A2B receptor expressed in CHO cell membranes measured after 180 mins
T2 sequence (P29275 whole entry): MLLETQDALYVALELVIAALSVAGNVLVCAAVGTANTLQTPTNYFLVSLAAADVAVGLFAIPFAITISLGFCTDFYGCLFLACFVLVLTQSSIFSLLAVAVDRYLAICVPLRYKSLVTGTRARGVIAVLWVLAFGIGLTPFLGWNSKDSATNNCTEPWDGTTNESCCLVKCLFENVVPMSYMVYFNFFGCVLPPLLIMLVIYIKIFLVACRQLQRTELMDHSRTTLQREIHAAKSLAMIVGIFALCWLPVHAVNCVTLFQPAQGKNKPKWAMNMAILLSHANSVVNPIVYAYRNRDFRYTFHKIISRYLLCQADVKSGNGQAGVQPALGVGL

[4] = molecular target: T3, Adenosine receptor A1 (Homo sapiens, UniProt P30542); assay: Displacement of [3H]DPCPX from human adenosine A1 receptor expressed in CHO cell membranes after 180 mins
T3 sequence (P30542 whole entry): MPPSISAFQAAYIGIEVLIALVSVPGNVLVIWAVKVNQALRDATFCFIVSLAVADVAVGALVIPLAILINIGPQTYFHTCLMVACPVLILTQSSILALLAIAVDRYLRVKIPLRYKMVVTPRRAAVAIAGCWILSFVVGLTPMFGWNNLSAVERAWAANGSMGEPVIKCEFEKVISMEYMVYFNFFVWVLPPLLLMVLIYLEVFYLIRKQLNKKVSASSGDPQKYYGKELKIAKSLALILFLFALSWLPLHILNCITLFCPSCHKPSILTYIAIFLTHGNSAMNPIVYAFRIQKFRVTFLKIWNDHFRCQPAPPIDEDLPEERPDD
How it was run: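 Membranes (30 µg protein) are incubated with 3 nM [3H]DPCPX at 25 °C in Tris-HCl 50 mM, MgCl2 2 mM, ADA 2 U/mL, pH 7.4. Six test concentrations are used, and nonspecific binding is set with 50 µM R-PIA. The Kd of 3 nM is used for Ki. Values are the mean of at least three experiments, each in duplicate.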

[5] = molecular target: Adenosine receptor A2a (Homo sapiens, UniProt P29274); assay: Displacement of [3H]NECA from recombinant human adenosine A2A receptor expressed in CHO cell membranes measured after 90 mins
Sequence of Adenosine receptor A2a (P29274 whole entry): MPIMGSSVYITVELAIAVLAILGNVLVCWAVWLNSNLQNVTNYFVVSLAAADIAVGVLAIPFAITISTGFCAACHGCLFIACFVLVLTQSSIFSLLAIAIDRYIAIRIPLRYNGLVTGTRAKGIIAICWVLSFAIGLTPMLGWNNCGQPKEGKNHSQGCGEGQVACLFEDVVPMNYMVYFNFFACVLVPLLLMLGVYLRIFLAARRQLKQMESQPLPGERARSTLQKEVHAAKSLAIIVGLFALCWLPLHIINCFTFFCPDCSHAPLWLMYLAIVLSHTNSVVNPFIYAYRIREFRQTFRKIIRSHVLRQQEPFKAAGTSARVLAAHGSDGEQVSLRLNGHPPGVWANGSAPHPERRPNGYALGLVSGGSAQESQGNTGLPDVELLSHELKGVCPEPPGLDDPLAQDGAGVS

Row | pKi [1] | pIC50 [2] | pKi [3] | pKi [4] | pKi [5] | SMILES
1 | 6.13 | – | – | – | – | CCCOc1cc(NC(C)=O)nc(S[C@H](C)c2ccccc2)n1
2 | 9.30 | 8.10 | – | – | – | CCCSc1nc(NC(C)=O)cc(O[C@@H](C)c2ccccc2)n1
3 | 5.86 | – | – | – | – | CC[C@@H](C)Oc1cc(NC(C)=O)nc(SCc2ccccc2)n1
4 | 6.74 | 6.82 | – | – | – | CC[C@H](C)Oc1cc(NC(C)=O)nc(SCc2ccccc2)n1
5 | 8.77 | – | – | – | – | CCCSc1nc(NC(C)=O)cc(O[C@H](C)c2ccccc2)n1
6 | 6.36 | 6.37 | – | – | – | CCCOc1cc(NC(C)=O)nc(S[C@@H](C)c2ccccc2)n1
7 | 9.22 | – | < 6.00 | < 6.00 | < 6.00 | CCCSc1nc(NC(C)=O)cc(OC(C)c2ccccc2)n1 (racemic)
8 | 6.71 | – | < 6.00 | < 6.00 | < 6.00 | CCC(C)Oc1cc(NC(C)=O)nc(SCc2ccccc2)n1 (racemic)
9 | 6.24 | – | < 6.00 | < 6.00 | < 6.00 | CCCOc1cc(NC(C)=O)nc(SC(C)c2ccccc2)n1 (racemic)
